What was measured:
[1] = molecular target: T1, Retinoic acid receptor alpha (Homo sapiens) (UniProt P10276); test: Antagonist activity at Gal4-fused RARalpha (unknown origin) transfected in HEK293 cells assessed as ATRA-induced transcriptional activity at 4 uM by luciferase/beta-galactosidase reporter gene assay relative to ATRA-treated control; format: cell-based; design: scale not given: the % may be the effect or the level left
T1 sequence (whole entry): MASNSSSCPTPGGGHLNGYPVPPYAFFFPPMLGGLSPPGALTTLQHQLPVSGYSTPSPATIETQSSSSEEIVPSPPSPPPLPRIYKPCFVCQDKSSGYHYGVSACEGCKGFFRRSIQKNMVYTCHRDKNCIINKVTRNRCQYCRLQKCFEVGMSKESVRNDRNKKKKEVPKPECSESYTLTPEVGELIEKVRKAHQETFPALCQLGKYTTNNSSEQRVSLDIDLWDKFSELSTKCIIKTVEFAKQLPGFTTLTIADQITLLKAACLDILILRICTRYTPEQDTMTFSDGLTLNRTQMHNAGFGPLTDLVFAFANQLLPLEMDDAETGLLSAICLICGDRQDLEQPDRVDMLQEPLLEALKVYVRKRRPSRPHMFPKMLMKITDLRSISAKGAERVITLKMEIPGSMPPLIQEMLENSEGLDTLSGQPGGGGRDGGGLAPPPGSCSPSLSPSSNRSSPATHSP
Outline: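 Same Gal4-RARα HEK-293 UAS-luciferase system, stimulated with 0.1 µM atRA alone or with 4 µM compound (40-fold molar excess); 1 µM UVI2024 served as control antagonist. Background-subtracted luciferase was normalized to β-galactosidase and given as percent of atRA-stimulated cells. Data: 2–3 experiments, triplicate.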

Jurkat = test: Induction of apoptosis in human Jurkat cells assessed as activation of DEVDase at 5 uM after 4 hrs by fluorometric assay relative to control; format: functional
Outline: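 Jurkat cells (20,000/well, 0.5% FBS RPMI) were treated 4 h with 5 µM compound and lysed 15 min in PIPES pH 7 buffer with NP-40, cytochalasin B and protease inhibitors. An equal volume of 2× caspase buffer containing 100 µM Ac-DEVD-AFC was added. AFC fluorescence (ex 390/em 510 nm) was read every 2 min for 1 h at 37 °C; the linear slope was taken as activity, expressed as fold over DMSO control. Data: 2 experiments, triplicate.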

[2] = molecular target: T2, Inhibitor of nuclear factor kappa-B kinase subunit alpha (Homo sapiens) (UniProt O15111); test: Inhibition of recombinant IKKalpha (unknown origin) using ulight-IkappaomegaBalpha as substrate at 20 uM after 2 hrs by LANCE ultra TR-FRET assay relative to control
T2 sequence (whole entry): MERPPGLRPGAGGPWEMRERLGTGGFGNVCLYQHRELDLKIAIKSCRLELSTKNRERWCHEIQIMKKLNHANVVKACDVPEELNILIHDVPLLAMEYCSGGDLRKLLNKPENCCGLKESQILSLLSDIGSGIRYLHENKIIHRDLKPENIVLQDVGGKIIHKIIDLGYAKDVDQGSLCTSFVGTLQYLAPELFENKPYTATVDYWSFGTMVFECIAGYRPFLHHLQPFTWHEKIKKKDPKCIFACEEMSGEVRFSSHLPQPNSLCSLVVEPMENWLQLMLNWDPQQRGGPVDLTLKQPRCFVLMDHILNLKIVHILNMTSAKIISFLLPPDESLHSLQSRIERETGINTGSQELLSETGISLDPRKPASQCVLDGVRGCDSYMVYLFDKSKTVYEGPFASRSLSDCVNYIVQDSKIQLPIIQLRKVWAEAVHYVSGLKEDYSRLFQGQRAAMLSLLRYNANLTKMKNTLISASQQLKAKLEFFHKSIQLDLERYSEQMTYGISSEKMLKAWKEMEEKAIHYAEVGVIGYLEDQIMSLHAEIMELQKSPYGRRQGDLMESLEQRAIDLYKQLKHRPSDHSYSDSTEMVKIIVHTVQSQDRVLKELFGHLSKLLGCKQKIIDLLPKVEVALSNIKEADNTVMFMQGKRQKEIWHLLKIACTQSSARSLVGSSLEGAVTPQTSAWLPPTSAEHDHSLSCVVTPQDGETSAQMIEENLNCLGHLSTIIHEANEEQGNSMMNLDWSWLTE
Outline: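 Recombinant IKKα (4 nM), IKKβ (1 nM) or IKKε (2 nM) in 50 mM Hepes pH 7.4, 10 mM MgCl2, 1 mM EGTA, 2 mM DTT, 0.01% Tween-20. Substrate was 50 nM ULight-IκBα (IKKα/β) or ULight-rpS6 (IKKε); ATP was 1.25 µM (α/β) or 5 µM (ε). Compound was tested at 20 µM. Incubation was 1 h (IKKβ) or 2 h (IKKα/ε) at room temperature, stopped with 20 mM EDTA plus 2 nM Eu-anti-phospho antibody, then TR-FRET 665/615 nm. Results are percent inhibition versus solvent; 3–4 experiments, triplicate.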

[3] = molecular target: T3, Inhibitor of nuclear factor kappa-B kinase subunit beta (Homo sapiens) (UniProt O14920); test: Inhibition of recombinant IKKbeta (unknown origin) using ulight-IkappaomegaBalpha as substrate at 20 uM after 1 hr by LANCE ultra TR-FRET assay relative to control
T3 sequence (whole entry): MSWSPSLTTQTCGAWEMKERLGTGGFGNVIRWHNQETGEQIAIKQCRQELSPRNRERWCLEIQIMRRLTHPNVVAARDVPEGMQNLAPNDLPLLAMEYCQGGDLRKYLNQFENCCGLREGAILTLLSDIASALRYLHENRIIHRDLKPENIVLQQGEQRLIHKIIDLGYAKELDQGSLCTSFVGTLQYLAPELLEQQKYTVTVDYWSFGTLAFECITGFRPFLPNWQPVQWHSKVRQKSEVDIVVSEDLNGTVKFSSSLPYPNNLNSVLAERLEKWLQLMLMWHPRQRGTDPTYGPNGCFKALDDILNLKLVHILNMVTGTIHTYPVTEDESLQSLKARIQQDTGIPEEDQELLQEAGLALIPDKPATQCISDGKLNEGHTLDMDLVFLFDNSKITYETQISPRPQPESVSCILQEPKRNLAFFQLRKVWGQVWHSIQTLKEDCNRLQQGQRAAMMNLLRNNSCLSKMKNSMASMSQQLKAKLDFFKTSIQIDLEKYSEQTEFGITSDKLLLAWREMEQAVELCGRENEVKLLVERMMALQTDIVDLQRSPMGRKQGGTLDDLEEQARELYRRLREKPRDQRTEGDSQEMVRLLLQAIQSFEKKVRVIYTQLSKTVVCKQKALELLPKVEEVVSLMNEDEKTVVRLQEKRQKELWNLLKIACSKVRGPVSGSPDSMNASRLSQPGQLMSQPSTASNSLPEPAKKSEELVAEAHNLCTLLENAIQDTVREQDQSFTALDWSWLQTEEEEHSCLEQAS

COc1nc(/C=C/C(=O)O)cnc1-c1ccc(O)c(C23CC4CC(CC(C4)C2)C3)c1
Activity [1]: 93.2% | fold change (FC) (Jurkat): 3.1 | inhibition [2]: 17.9% | inhibition [3]: 8.2%

Cc1cc(O)c(C23CC4CC(CC(C4)C2)C3)cc1-c1ncc(/C=C/C(=O)O)s1
Activity [1]: 87.3% | fold change (FC) (Jurkat): 1.5 | inhibition [2]: 46.6% | inhibition [3]: 26.2%

COCCOCOc1ccc(-c2ncc(-c3ccc(C(=O)O)cc3)nc2OC)cc1C12CC3CC(CC(C3)C1)C2
Activity [1]: 109% | fold change (FC) (Jurkat): 2.5 | inhibition [2]: 23.8% | inhibition [3]: 25.4%

Cc1cc(O)c(C23CC4CC(CC(C4)C2)C3)cc1-c1ccc(CC(=O)O)cc1Cl
Activity [1]: 79.7% | fold change (FC) (Jurkat): 1.8 | inhibition [2]: 26.9% | inhibition [3]: 4.9%

O=C(O)/C=C/c1cnc(-c2ccc(O)c(C34CC5CC(CC(C5)C3)C4)c2)s1
Activity [1]: 92.4% | fold change (FC) (Jurkat): 0.6 | inhibition [2]: 32.8% | inhibition [3]: 5%

COCCOCOc1cc(C)c(-c2ncc(/C=C/C(=O)O)nc2OC)cc1C12CC3CC(CC(C3)C1)C2
Activity [1]: 99.5% | fold change (FC) (Jurkat): 0.3 | inhibition [2]: 45.7% | inhibition [3]: 3.8%

O=C(O)c1ccc(-c2cnc(-c3ccc(O)c(C45CC6CC(CC(C6)C4)C5)c3)s2)cc1
Activity [1]: 66.2% | fold change (FC) (Jurkat): 81.4 | inhibition [2]: 85.3% | inhibition [3]: 94.1%

COCCOCOc1cc(C)c(-c2ncc(-c3ccc(C(=O)O)cc3)s2)cc1C12CC3CC(CC(C3)C1)C2
Activity [1]: 61.6% | fold change (FC) (Jurkat): 4.9 | inhibition [2]: 73.3% | inhibition [3]: 87.7%

Cc1cc(O)c(C23CC4CC(CC(C4)C2)C3)cc1-c1ccc(/C=C/C(=O)O)cc1Cl
Activity [1]: 67.1% | fold change (FC) (Jurkat): 0.8 | inhibition [2]: 23.7% | inhibition [3]: 4.9%

CC(=O)NCCCOc1cc(/C=C/C(=O)O)ccc1-c1cc(C23CC4CC(CC(C4)C2)C3)c(O)cc1C
Activity [1]: 70% | fold change (FC) (Jurkat): 6.3 | inhibition [2]: 2.3% | inhibition [3]: 0%

COCCOCOc1cc(C)c(-c2ccc(CC(=O)O)cc2Cl)cc1C12CC3CC(CC(C3)C1)C2
Activity [1]: 74.1% | fold change (FC) (Jurkat): 2.6 | inhibition [2]: 42.3% | inhibition [3]: 39.8%

COCCOCOc1ccc(-c2ncc(/C=C/C(=O)O)nc2OC)cc1C12CC3CC(CC(C3)C1)C2
Activity [1]: 78.7% | fold change (FC) (Jurkat): 0.2 | inhibition [2]: 4.2% | inhibition [3]: 1.6%

Cc1cc(O)c(C23CC4CC(CC(C4)C2)C3)cc1-c1ccc2cc(C(=O)O)ccc2c1Cl
Activity [1]: 90% | fold change (FC) (Jurkat): 55.8 | inhibition [2]: 87.3% | inhibition [3]: 96.4%

COCCOCOc1ccc(-c2ncc(/C=C/C(=O)O)s2)cc1C12CC3CC(CC(C3)C1)C2
Activity [1]: 94.2% | fold change (FC) (Jurkat): 0.6 | inhibition [2]: 4.5% | inhibition [3]: 1.9%

COCCOCOc1cc(C)c(-c2ncc(/C=C/C(=O)O)s2)cc1C12CC3CC(CC(C3)C1)C2
Activity [1]: 75.3% | fold change (FC) (Jurkat): 1.6 | inhibition [2]: 29.2% | inhibition [3]: 12.2%

COCCOCOc1cc(C)c(-c2ccc(/C=C/C(=O)O)cc2Cl)cc1C12CC3CC(CC(C3)C1)C2
Activity [1]: 61.5% | fold change (FC) (Jurkat): 1.3 | inhibition [2]: 13.5% | inhibition [3]: 4.3%

COc1nc(/C=C/C(=O)O)cnc1-c1cc(C23CC4CC(CC(C4)C2)C3)c(O)cc1C
Activity [1]: 89% | fold change (FC) (Jurkat): 2.6 | inhibition [2]: 50.1% | inhibition [3]: 7.3%

COc1nc(-c2ccc(C(=O)O)cc2)cnc1-c1ccc(O)c(C23CC4CC(CC(C4)C2)C3)c1
Activity [1]: 95.4% | fold change (FC) (Jurkat): 42.6 | inhibition [2]: 78.5% | inhibition [3]: 83.9%

COCCOCOc1ccc(-c2ncc(-c3ccc(C(=O)O)cc3)s2)cc1C12CC3CC(CC(C3)C1)C2
Activity [1]: 92.4% | fold change (FC) (Jurkat): 9.8 | inhibition [2]: 82.9% | inhibition [3]: 89.3%

COCCOCOc1cc(C)c(-c2ccc3cc(C(=O)O)ccc3c2Cl)cc1C12CC3CC(CC(C3)C1)C2
Activity [1]: 82.7% | fold change (FC) (Jurkat): 12.4 | inhibition [2]: 33.9% | inhibition [3]: 79.2%

Cc1cc(O)c(C23CC4CC(CC(C4)C2)C3)cc1-c1ncc(-c2ccc(C(=O)O)cc2)s1
Activity [1]: 33.2% | fold change (FC) (Jurkat): 12.1 | inhibition [2]: 87.9% | inhibition [3]: 95%
